{"source": "PubChem BioAssay AID504382", "about": "(The Scripps Research Institute Molecular Screening Center, 2011)", "note": "Out of some 2,500 compounds screened, about 460 (18%) were called active. A selection follows. Unmarked numbers belong to inactive results.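 How the source made its calls: active means mean activation above a cutoff of low control average plus 3 SD from the earlier screen (cut at about 12% in these data); inactive means the rest.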", "data": [{"assay": "compound fluorescence interference without thin filaments, confirmation, artefact control for cardiac RTF calcium sensitizer project, biochemical (AID 504382)", "conditions": "IANBD fluorescence interference counterscreen, buffer, EC20 Ca2+; at 7.2 µM; stronger effect = higher value; scaled: EC20 calcium 0, EC100 calcium 100", "method_in_brief": "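Doses – one dose of 7.2 µM, 0.7% DMSO · Buffer or medium – MOPS/KCl/MgCl2/EGTA/NTA/DTT buffer, pH 7.2 · Probe or stimulus – Ca2+ fixed at EC20, 0.472 mM · Measured by – fluorescence intensity, excitation 480 nm, emission 540 nm · Read-out – fluorescence interference versus control range · Timing – 15 min compound exposure at 25 °C · Replication – triplicate wells per compound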", "values": [{"smiles": "COC(=O)CCN(C(=O)c1ccc([N+](=O)[O-])cc1)c1ccccn1", "fluorescence artifact activation": "4.76%"}, {"smiles": "CC1(C)NC(=O)N(CCCCOc2ccc(Cl)cc2)C1=O", "fluorescence artifact activation": "0.28%"}, {"smiles": "CC(=O)NC(CCS(C)(=O)=O)C(=O)Nc1cc(C)on1", "note": "(centres undefined)", "fluorescence artifact activation": "0.57%"}, {"smiles": "COCCOC(=O)/C(=C/c1ccc(OC(=O)c2ccccc2)cc1)C(C)=O", "fluorescence artifact activation": "4.54%"}, {"smiles": "O=C1/C(=C/c2cccnc2)SC(=S)N1N1CCOCC1", "fluorescence artifact activation": "0.1%"}, {"smiles": "Cc1cc([N+](=O)[O-])nn1CC(=O)Nc1c(C)n(C)n(-c2ccccc2)c1=O", "fluorescence artifact activation": "3.39%"}, {"smiles": "COc1ccc(CNS(=O)(=O)c2cc(-c3cc(C)no3)ccc2OC)cc1OC", "fluorescence artifact activation": "2.41%"}, {"smiles": "O=C(Nc1ccccc1)NC1CS(=O)(=O)CC1O", "note": "(centres undefined)", "fluorescence artifact activation": "32.8% (active)"}, {"smiles": "CN1CCC(N(CCc2ccccc2)C(=O)CCC(=O)O)CC1", "fluorescence artifact activation": "46% (active)"}, {"smiles": "CCN(C(=O)c1cc2ccccc2oc1=O)c1ccccc1", "fluorescence artifact activation": "1.56%"}, {"smiles": "CCOC(=O)c1ccc(NC(=O)c2cc3c(C)nn(-c4ccccc4Cl)c3s2)s1", "fluorescence artifact activation": "1.59%"}, {"smiles": "N#Cc1cccc(NC(=S)Nc2ccccc2)c1", "fluorescence artifact activation": "0.03%"}, {"smiles": "COc1ccc(N2CCN(C(=O)Cn3nnc(-c4ccccc4N)n3)CC2)cc1", "fluorescence artifact activation": "20.6% (active)"}, {"smiles": "Cc1ccc(-c2nn(-c3ccccc3)cc2/C=C2\\SC(=S)N(CCCCCC(=O)O)C2=O)o1", "fluorescence artifact activation": "3.75%"}, {"smiles": "Cc1ccnc(N/C=C(\\C#N)c2nc(-c3cccc(Br)c3)cs2)c1", "fluorescence artifact activation": "5.15%"}, {"smiles": "CC(=O)Nc1ccc(S(=O)(=O)NCCC(=O)OCC(=O)c2cc(C)ccc2C)cc1", "fluorescence artifact activation": "0.05%"}, {"smiles": "Cc1c(C(=O)NCc2ccc3c(c2)cc(C)n3C)cccc1[N+](=O)[O-]", "fluorescence artifact activation": "0.13%"}, {"smiles": "CC1CCN(c2ccc3c(c2)S(=O)(=O)c2cccc(C(=O)NC4CCCCC4)c2C3=O)CC1", "fluorescence artifact activation": "0.04%"}, {"smiles": "COc1ccc(NC(=O)Nc2cccnc2)c(OC)c1", "fluorescence artifact activation": "0.16%"}, {"smiles": "COC(=O)c1ccc(-c2ccc(F)cc2)nc1C", "fluorescence artifact activation": "-0.07%"}, {"smiles": "Cc1ccc(NC(=O)c2cc(C(=O)c3cc(Cl)ccc3O)cn(-c3ccc(C)cc3)c2=O)cc1", "fluorescence artifact activation": "3.68%"}, {"smiles": "COCCNC(=O)C(c1ccc(C)o1)N(Cc1ccc(F)cc1)C(=O)Cn1nnc2ccccc21", "note": "(centres undefined)", "fluorescence artifact activation": "0.43%"}, {"smiles": "CCOC(=O)CN1C(=O)S/C(=C/C=C/c2ccc(N(C)C)cc2)C1=O", "fluorescence artifact activation": "-0.03%"}, {"smiles": "COc1ccccc1NS(=O)(=O)c1cc([N+](=O)[O-])ccc1N/N=C/c1c(C)[nH]c2ccccc12", "fluorescence artifact activation": "4.83%"}]}]}
